Results on 2 compounds are retold here after ChEMBL document CHEMBL1781920, “Synthesis and antimicrobial activity of some new 4-hetarylpyrazole and furo[2,3-c]pyrazole derivatives” (2011).

≈ marks a conversion by molar mass, not a printed value.

Common to all, as to assay type: functional
For assay [1], the system named is Fusarium oxysporum. Nature of the assay: Antifungal activity against Fusarium oxysporum ATCC 16417 after 48 hrs by serial dilution method. The settings on record: ATCC 16417, 48 h. An outline of the steps: (§1)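 MICs were measured by microdilution in Sabouraud liquid medium, for compounds with disk zones >14 mm. DMF stocks were serially diluted twofold across 500–3.125. Sealed plates were incubated at 37 °C for 48 h in a humid chamber. The lowest concentration with no visible turbidity was recorded as the MIC.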

The subject of assay [2] is Bacillus subtilis. Nature of the assay: Antibacterial activity against Bacillus subtilis ATCC 6633 at 1 mg/ml after 24 hrs by agar-diffusion method. As to conditions: ATCC 6633, 24 h, read-out: IZ. An outline of the steps:
(§2)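 Agar disk diffusion on nutrient agar seeded with about 10⁶ CFU/mL of the test bacterium. Filter-paper disks were impregnated with compound in DMF at 1 mg/mL, two disks per plate, in triplicate. DMF alone served as control. Plates were incubated at 37 °C for 24 h, and the mean inhibition-zone diameter was recorded in mm.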

For assay [3], the system named is Bacillus subtilis. Kind of assay: Antibacterial activity against Bacillus subtilis ATCC 6633 after 24 hrs by serial dilution method relative to chloramphenicol.
Assay [4] deals with Fusarium oxysporum. Nature of the assay: Antifungal activity against Fusarium oxysporum ATCC 16417 at 1 mg/ml after 48 hrs by agar-diffusion method. The settings on record: ATCC 16417, 48 h, read-out: IZ. An outline of the steps: (§3)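 Fungi were seeded at 10⁴ CFU/mL onto nutrient agar plates. Filter-paper disks carried compound dissolved in DMF at 1 mg/mL, two disks per plate, in triplicate, with a DMF-only control. After 48 h incubation at 37 °C, the average diameter of the growth-inhibition zone was read in mm.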
On the technique in general: Agar diffusion results depend on both activity and mobility in agar.

Assay [5] has as its system Escherichia coli. Kind of assay: Antibacterial activity against Escherichia coli ATCC 14169 at 1 mg/ml after 24 hrs by agar-diffusion method. As to conditions: ATCC 14169, 24 h, read-out: IZ. An outline of the steps: as §2
Assay [6] has as its system Botrytis fabae. Kind of assay: Antifungal activity against Botrytis fabae ATCC 14862 after 48 hrs by serial dilution method. As to conditions: ATCC 14862, 48 h. The procedure, abridged:
as §1

Assay [7] deals with Bacillus thuringiensis. Kind of assay: Antibacterial activity against Bacillus thuringiensis ATCC 6051 after 24 hrs by serial dilution method. The settings on record: ATCC 6051, 24 h. An outline of the steps: (§4)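 Broth microdilution in Mueller–Hinton broth, run only for compounds giving zones >14 mm in the disk test. DMF stocks were diluted twofold from 500 to 3.125, and about 10⁶ CFU/mL bacteria were added per well. Sealed plates were kept at 37 °C for 24 h in a humid chamber. MIC was taken as the lowest concentration without visible turbidity.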

In assay [8] the test system is Pseudomonas aeruginosa. Kind of assay: Antibacterial activity against Pseudomonas aeruginosa ATCC 27853 after 24 hrs by serial dilution method. As to conditions: ATCC 27853, 24 h. The procedure, abridged:
as §4

Assay [9] deals with Pseudomonas aeruginosa. Kind of assay: Antibacterial activity against Pseudomonas aeruginosa ATCC 27853 at 1 mg/ml after 24 hrs by agar-diffusion method. As to conditions: ATCC 27853, 24 h, read-out: IZ. An outline of the steps:
as §2

Assay [10] concerns Bacillus subtilis. Nature of the assay: Antibacterial activity against Bacillus subtilis ATCC 6633 after 24 hrs by serial dilution method. The settings on record: ATCC 6633, 24 h. The procedure, abridged:
as §4

Assay [11] has as its system Escherichia coli. Kind of assay: Antibacterial activity against Escherichia coli ATCC 14169 after 24 hrs by serial dilution method. The settings on record: ATCC 14169, 24 h. The procedure, abridged: as §4
For assay [12], the system named is Bacillus thuringiensis. Kind of assay: Antibacterial activity against Bacillus thuringiensis ATCC 6051 at 1 mg/ml after 24 hrs by agar-diffusion method. As to conditions: ATCC 6051, 24 h, read-out: IZ. The procedure, abridged: as §2
In assay [13] the test system is Bacillus subtilis. Kind of assay: Antibacterial activity against Bacillus subtilis ATCC 6633 after 24 hrs by serial dilution method relative to cephalothin.
Assay [14] deals with Botrytis fabae. Kind of assay: Antifungal activity against Botrytis fabae ATCC 14862 at 1 mg/ml after 48 hrs by agar-diffusion method. The settings on record: ATCC 14862, 48 h, read-out: IZ. The procedure, abridged: as §3

The MIC is the lowest concentration found to suppress growth. Read a high MIC as weaker potency. Regarding `Cc1nn(-c2ccccc2)c2c1/C(=N/c1cnccn1)CO2`, the minimum inhibitory concentration (MIC) in assay [1] turned out to be 12.5 µg/mL (≈ 42.9 µM); in assay [6], 100 µg/mL (≈ 343 µM); in assay [7] it was 100 µg/mL (≈ 343 µM); in [8], 100 µg/mL (≈ 343 µM); in assay [10] it was 12.5 µg/mL (≈ 42.9 µM); in assay [11], 50 µg/mL (≈ 172 µM). The zone of inhibition at 1000 µg/mL in [2] was 32 mm; in [4], 31 mm; in [5] it was 20 mm; in assay [9] it was 16 mm; in assay [12] it was 15 mm; in [14] it was 16 mm. Besides, the Activity in assay [3] stood at 25%; in [13], 50%.

For `Cc1[nH]n(-c2ccccc2)c(=O)c1-c1cc2c(=O)oc3ccccc3c2o1`, the minimum inhibitory concentration (MIC) in [1] was 6.25 µg/mL (≈ 17.4 µM); in assay [6], 6.25 µg/mL (≈ 17.4 µM); in assay [7], 100 µg/mL (≈ 279 µM); in assay [8], 6.25 µg/mL (≈ 17.4 µM); in [10], 12.5 µg/mL (≈ 34.9 µM); in assay [11] it was 6.25 µg/mL (≈ 17.4 µM). Further, the zone of inhibition at 1000 µg/mL came out at 33 mm in [2]; 37 mm in assay [4]; 15 mm in [5]; 38 mm in assay [9]; 15 mm in assay [12]; 37 mm in [14]. Besides, the Activity in [3] came out at 25%; in assay [13] it was 50%.
